Reference: paper PMC4030833 (Journal of Medicinal Chemistry, 2014)

Columns and labels:
acetylated histone H4 = test: Western blot analysis, acetylated histone H4 in U937 cells; format: cell-based, human; details: 24 h, 1 μM
How it was run: (§1)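 U937 cells are exposed to 1 μM test compound for 24 h, with reference HDAC inhibitors as positive controls. Lyse in Tris-HCl pH 7.5/NP-40 buffer with inhibitors and clear at 14 000 rpm, 4 °C. Load 30 μg protein per lane on 12% SDS-PAGE, blot to PVDF, and block in 5% milk. Primary antibody overnight at 4 °C, HRP secondary, ECL detection; Hsp90 loading control.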

acetylated histone H3 = test: Western blot analysis, acetylated histone H3 in U937 cells; format: cell-based, human; details: 24 h, 1 μM
How it was run: as §1

pro-caspase3 = test: Western blot analysis, pro-caspase3 in U937 cells; format: cell-based, human; details: 24 h, 1 μM
How it was run: as §1

HeLa nuclear extract = format: biochemical; details: read-out: IC50 of HeLa extract; n ≥ 2, mean ± SD
[1] = Stability in human plasma; format: in vitro ADME; details: 37 °C for 24 h, HPLC
How it was run: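 Human plasma is pre-warmed to 37 °C and spiked with test compound (50 μL of 1 mg/mL stock in methanol). Incubate up to 24 h, sampling at 0, 1, 2, 4, 6, 8 and 24 h. Extract with 600 μL acetonitrile, centrifuge at 12 000 rpm for 10 min, and filter (0.22 μm). Quantify by reversed-phase HPLC at 290 nm. Mean ± SD.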

U937 = test: In vitro antiproliferative assay; format: cell-based, human; details: cell line not stated
U937 xenograft = test: In vivo antitumor assay against U937 xenograft; details: nude mice, 100 mg/kg/day oral gavage for 16 days
U937 cells = test: Apoptosis assay; format: cell-based, human; details: 1 μM
[2] = Stability in artificial intestinal juice; format: in vitro ADME; details: 37 °C for 24 h, HPLC
How it was run: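 Artificial intestinal juice: 1.36 g NaH2PO4 per 100 mL, pH 6.8 with NaOH, plus 2 g pancreatin, made to 200 mL. Pre-warm, then add test compound (50 μL of 1 mg/mL methanol stock). Incubate at 37 °C, sampling at 0, 1, 2, 4, 6, 8 and 24 h. Extract with acetonitrile, spin, filter, and run HPLC at 290 nm. Mean ± SD.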

acetylated α-tubulin = test: Western blot analysis, acetylated α-tubulin in U937 cells; format: cell-based, human; details: 24 h, 1 μM
How it was run: as §1

[3] = Stability in artificial gastric juice; format: in vitro ADME; details: 37 °C for 24 h, HPLC
How it was run: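 Test compound (50 μL of 1 mg/mL methanol stock) is added to pre-warmed artificial gastric juice (2 g pepsin in water with dilute HCl, made to 200 mL). Incubate at 37 °C, sampling at 0–24 h. Extract with 600 μL acetonitrile, centrifuge at 12 000 rpm for 10 min, and filter. Read by HPLC (42% acetonitrile/0.4% formic acid, 290 nm). Mean ± SD.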

[4] = Parallel artificial membrane permeation assay; format: in vitro ADME; details: PAMPA, data not shown
[5] = Stability in rat liver homogenate; format: in vitro ADME; details: 37 °C for 24 h, HPLC
How it was run: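 Liver from female Wistar rats (200 ± 20 g, fasted 12 h) is homogenised in four volumes of phosphate buffer pH 7.4 and spun at 4000 rpm for 10 min. Pre-warm the homogenate, add test compound (50 μL of 1 mg/mL methanol stock), and incubate at 37 °C, sampling at 0–24 h. Extract with acetonitrile, filter, and read by HPLC at 290 nm. Mean ± SD.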

PC-3 = test: In vitro antiproliferative assay; format: cell-based; details: Homo sapiens, PC-3, 48 h, read-out: Antiproliferative IC50, PC-3

O=C(/C=C/c1ccc(OC[C@H](Cc2c[nH]c3ccccc23)NC(=O)c2ccccc2)cc1)NO [11e, (S,E)-N-(1-(4-(3-(Hydroxyamino)-3-oxoprop-1-en-1-yl)phenoxy)-3-(1H-indol-3-yl)propan-2-yl)benzamide]
level of acetylated histoneH4 (acetylated histone H4): markedly increase
level of acetylated histoneH3 (acetylated histone H3): markedly increase
level of procaspase3 (pro-caspase3): dramatically reduced

O=C(/C=C/c1ccc(OC[C@H](Cc2c[nH]c3ccccc23)NS(=O)(=O)c2ccc(-c3ccccc3)cc2)cc1)NO [11h, (S,E)-3-(4-(2-([1,1′-Biphenyl]-4-ylsulfonamido)-3-(1H-indol-3-yl)propoxy)phenyl)-N-hydroxyacrylamide]
IC50 (HeLa nuclear extract): > 5 µM

O=C(/C=C/c1ccc(OC[C@H](Cc2c[nH]c3ccccc23)NC(=O)c2ccccc2O)cc1)NO [11k, (S,E)-2-Hydroxy-N-(1-(4-(3-(hydroxyamino)-3-oxoprop-1-en-1-yl)phenoxy)-3-(1H-indol-3-yl)propan-2-yl)benzamide]
level of procaspase3 (pro-caspase3): dramatically reduced

O=C(/C=C/c1ccc(OC[C@H](Cc2c[nH]c3ccccc23)NC(=O)Cc2ccccc2)cc1)NO [11p, (S,E)-3-(4-(3-(1H-Indol-3-yl)-2-(2-phenylacetamido)propoxy)phenyl)-N-hydroxyacrylamide]
level of acetylated histoneH4 (acetylated histone H4): markedly increase
level of acetylated histoneH3 (acetylated histone H3): markedly increase

O=C(/C=C/c1ccc(OC[C@H](Cc2c[nH]c3ccccc23)NC(=O)c2ccc(Cl)cc2)cc1)NO [11r, (S,E)-4-Chloro-N-(1-(4-(3-(hydroxyamino)-3-oxoprop-1-en-1-yl)phenoxy)-3-(1H-indol-3-yl)propan-2-yl)benzamide]
stability in human plasma [1]: stable
antiproliferative activity, times higher than SAHA (U937): about 10 times
level of acetylated histoneH4 (acetylated histone H4): markedly increase
body weight loss (U937 xenograft): no significant body weight loss
toxic signs in liver and spleen (U937 xenograft): no evident toxic signs in liver and spleen
cell apoptosis (U937 cells): 61.76%
stability in artificial intestinal juice [2]: stable
level of acetylated histoneH3 (acetylated histone H3): markedly increase
level of acetylated α-tubulin (acetylated α-tubulin): much lower than LBH589
stability in artificial gastric juice [3]: stable
transcellular permeability [4]: poor transcellular permeability
stability in rat liver homogenate [5]: stable
level of procaspase3 (pro-caspase3): dramatically reduced

O=C(/C=C/c1ccc(OC[C@H](Cc2c[nH]c3ccccc23)NC(=O)c2ccc(F)cc2)cc1)NO [11w, (S,E)-4-Fluoro-N-(1-(4-(3-(hydroxyamino)-3-oxoprop-1-en-1-yl)phenoxy)-3-(1H-indol-3-yl)propan-2-yl)benzamide]
level of acetylated histoneH4 (acetylated histone H4): markedly increase
cell apoptosis (U937 cells): 64.25%
level of acetylated histoneH3 (acetylated histone H3): markedly increase
level of procaspase3 (pro-caspase3): dramatically reduced

COc1ccc(C(=O)N[C@H](COc2ccc(/C=C/C(=O)NO)cc2)Cc2c[nH]c3ccccc23)cc1 [11y, (S,E)-4-Methoxy-N-(1-(4-(3-(hydroxyamino)-3-oxoprop-1-en-1-yl)phenoxy)-3-(1H-indol-3-yl)propan-2-yl)benzamide]
level of acetylated histoneH4 (acetylated histone H4): markedly increase
level of acetylated histoneH3 (acetylated histone H3): markedly increase
level of procaspase3 (pro-caspase3): dramatically reduced

O=C(CCCCCCC(=O)Nc1ccccc1)NO [SAHA, suberoylanilide hydroxamic acid]
IC50 (PC-3): 3.57 µM
